We go through 14 compounds from PubChem BioAssay.

The structures appear in SMILES notation. Active and inactive are the calls of the source.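 How the source made its calls, unless noted: active means NADPH fluorescence slope more negative than the mean of all samples by about 3 SD, 99.7% confidence; inactive means the rest.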

A short description of experiment [1]: inhibitors of TNFa-induced NFkB p65 translocation, primary screen, imaging, HUVEC, MLSMR starter and 10KST1 sets (AID 438;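 active means inhibition above 20% together with a positive visual image hit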;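 further: compound added about 3h40 before a 20 min TNFalpha stimulation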;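 on inhibition: signal is the nuclear over cytoplasmic p65 intensity ratio per well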). The conditions noted are these: HUVEC TNFa-induced p65 nuclear translocation; cell count: measured here: nuclei count (cytotoxicity indicator), at 2.08 µM; inhibition: at 2 µM, stronger effect = higher value, 0% TNFa-plus-vehicle, 100% no-TNFa wells.

Experiment [2] in a line: reduction of polyQ htt aggregates in cells – imaging, exon1htt(103Q)mCFP cells, high-content imaging, primary screen (AID 483;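 active means visual image review flags a hit and inhibition of aggregation exceeds 20%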;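 further: compound exposure lasted 3 days before fixation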;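 on nuclei count: percent of the per-plate median nuclei count of sample wells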). The conditions noted are these: exon1htt(103Q)mCFP cell line, aggregate imaging, at 2 µM; inhibition of aggregation: stronger effect = higher value; nuclei count: measured here: cell count, toxicity.
Experiment [3] in a line: endothelial E-selectin expression blockers – imaging, HUVEC, immunofluorescence, MLSMR starter and 10KST1 sets, primary screen (AID 487;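 active means visually confirmed hit in the image check and inhibition above 20%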;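 on inhibition: signal is fraction of cell area covered by stained E-selectin grains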;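 on nuclei count: 100% = median nuclei count of all wells on the same plate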). The conditions noted are these: HUVEC TNFalpha-induced E-selectin immunofluorescence imaging, at 2 µM; inhibition: stronger effect = higher value; nuclei count: measured here: cell number, toxicity.
Experiment [4] has as its target Voltage-gated potassium channel subunit beta-2 (Rattus norvegicus) (UniProt P62483). Put plainly: inhibitors of rat Kvbeta2 reductase activity – biochemical, NADPH fluorescence, primary screen (AID 622;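 active means fluorescence slope higher than the sample average by over 3 SD, cut at about -0.22 in these data, passing the limit was not always enough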;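 further: slope of raw intensity against log time taken from 70 to 1610 s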). The conditions noted are these: recombinant KvBeta, 4-cyanobenzaldehyde reduction, at 10 µM, stronger effect = higher value.
For experiment [5] the target is unchanged. Description: enhancers of rat Kvbeta2 NADPH turnover – biochemical, NADPH fluorescence, primary screen (AID 623).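 Further: fluorescence intensity change per second fitted from 20 to 320 s.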 The conditions noted are these: Recombinant KvBeta, NADPH fluorescence decrease slope, 10 min; at 10 µM; stronger effect = lower value.
The target of experiment [6] is Muscarinic acetylcholine receptor M4 (Homo sapiens) (UniProt P08173). Put plainly: M4-linked GIRK flux change, two-sided – cell-based, HEK293 M4/GIRK, thallium flux, BTC-AM, M4 allosteric agonist project, primary screen (AID 625;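 active means fluorescence slope after compound addition differing from the mean of all tested samples at 99.7% confidence, mostly higher but some lower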;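 further: thallium influx through GIRK channels coupled to M4 in HEK293 cells with BTC-AM dye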). To be noted: at 10 µM, actives lie on both sides. The procedure, abridged:
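assay system = HEK293 cells with M4 receptor and GIRK channels | medium = pH 7.3 thallium assay buffer | doses = 10 µM final, single point | timing = cells overnight at 37 °C, BTC-AM loading 1 h, reads 2 min total | signal = BTC-AM fluorescence, 1 Hz kinetic reads | read-out = post-addition slope, 15–24 s, of baseline-normalized fluorescence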

Experiment [7] can be described thus: blockers of RIG-like receptor reporter activation – cell-based, Sendai virus stimulus, luciferase, 10K MLSCN set, TLR/RLR signaling modifier project, primary screen (AID 602276;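 active means inhibition at or above 50% at 10 µM; inactive means inhibition below 50%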;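 further: firefly luciferase from ISG56 promoter only with Renilla not read in this screen; 0% = Sendai virus plus DMSO and 100% = medium plus DMSO without virus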). The conditions noted are these: HEK293 RL24 IRF3 luciferase reporter, at 10 µM, stronger effect = higher value.
Experiment [8] in a line: TLR3 IRF3 reporter activation blockers – cell-based, poly I:C stimulus, luciferase, 10K MLSCN set, primary screen (AID 602277;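 active means inhibition of the reporter signal at or above 50%; inactive means inhibition below 50%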). To be noted: HEK293-TLR3 RL24 IRF3 luciferase reporter, at 10 µM, stronger effect = higher value.

Sequence of Muscarinic acetylcholine receptor M4 (Homo sapiens) (P08173 whole entry, looked up): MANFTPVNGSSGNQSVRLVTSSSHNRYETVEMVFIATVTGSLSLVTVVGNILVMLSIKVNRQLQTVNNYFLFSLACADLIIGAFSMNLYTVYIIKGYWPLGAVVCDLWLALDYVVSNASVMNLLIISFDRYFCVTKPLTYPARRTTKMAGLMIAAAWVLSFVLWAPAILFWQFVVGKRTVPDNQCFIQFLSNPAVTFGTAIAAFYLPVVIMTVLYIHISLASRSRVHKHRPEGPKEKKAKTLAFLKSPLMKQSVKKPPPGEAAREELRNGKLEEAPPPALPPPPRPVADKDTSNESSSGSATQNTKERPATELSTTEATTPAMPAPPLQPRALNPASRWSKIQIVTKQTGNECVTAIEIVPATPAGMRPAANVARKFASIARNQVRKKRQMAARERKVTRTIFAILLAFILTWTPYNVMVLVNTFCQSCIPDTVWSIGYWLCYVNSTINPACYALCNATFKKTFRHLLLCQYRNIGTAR
Sequence of Voltage-gated potassium channel subunit beta-2 (Rattus norvegicus) (P62483 whole entry, looked up): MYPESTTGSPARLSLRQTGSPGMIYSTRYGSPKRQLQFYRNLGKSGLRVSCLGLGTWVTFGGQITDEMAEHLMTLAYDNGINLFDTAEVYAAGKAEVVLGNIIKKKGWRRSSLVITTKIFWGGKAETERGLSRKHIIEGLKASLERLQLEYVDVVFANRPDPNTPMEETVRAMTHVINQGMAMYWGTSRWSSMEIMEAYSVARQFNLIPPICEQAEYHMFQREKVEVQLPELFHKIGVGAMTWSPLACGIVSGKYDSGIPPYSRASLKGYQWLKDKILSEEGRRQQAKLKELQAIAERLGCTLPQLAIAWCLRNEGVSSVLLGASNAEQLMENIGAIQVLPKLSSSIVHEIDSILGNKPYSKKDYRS

`O=C(NCCc1cccc(Cl)c1)c1cccnc1`: the cell count in experiment [1] amounted to 341. The inhibition in experiment [1] is -8% (inactive); in experiment [3], -194% (inactive); in experiment [7] it was -14.6% (inactive); in experiment [8] it was -52% (inactive). The inhibition of aggregation in experiment [2] is -14.1% (inactive). Moreover, the nuclei count in experiment [2] came to 95.5%; in experiment [3], 119%. The fluorescence slope in experiment [4] was -0.562 (inactive); in experiment [6] it was 0.00601 (inactive). For the same compound, the NADPH fluorescence slope in experiment [5] was -1.7e-05 (inactive).

For `CC(C)Cn1cc(C(=O)NCC2CCCO2)c2c3ccccc3n(C)c2c1=O` (centres undefined), the cell count in experiment [1] amounted to 267. In addition, the inhibition in experiment [1] is 11.4% (inactive); in experiment [3], -24.4% (inactive); in experiment [7], 13.7% (inactive); in experiment [8], 18.7% (inactive). Moreover, the inhibition of aggregation in experiment [2] was 3.2% (inactive). Also, the values for the nuclei count in experiment [2] and in experiment [3] were 79.8% and 107%, respectively. In addition, the fluorescence slope was -0.523 (inactive) in experiment [4] and 0.00592 (inactive) in experiment [6]. Also, in experiment [5], the NADPH fluorescence slope was -3.1e-05 (inactive).

For `Nc1nonc1-c1noc(-c2ccccc2Br)n1`, the cell count in experiment [1] was found to be 384. In addition, the inhibition in experiment [1] was -1.6% (inactive); in experiment [3], -23.9% (inactive); in experiment [7], 5.89% (inactive); in experiment [8] it was -26.2% (inactive). Also, the inhibition of aggregation in experiment [2] was -6.3% (inactive). Moreover, the nuclei count is 63% in experiment [2] and 112% in experiment [3]. Besides, the fluorescence slope in experiment [4] was -0.252 (inactive); in experiment [6] it was 0.00797 (inactive). Moreover, the NADPH fluorescence slope in experiment [5] was -2.2e-05 (inactive).

On to `COc1ccccc1S(=O)(=O)n1cc(Cc2ccccc2)c(N)n1`, for which the cell count in experiment [1] was found to be 341. In addition, the inhibition in experiment [1] is -21.8% (inactive); in experiment [3], -28.1% (inactive); in experiment [7], 3.66% (inactive); in experiment [8], 31.1% (inactive). In addition, the inhibition of aggregation in experiment [2] is 0.9% (inactive). For the same compound, the figures for the nuclei count in experiment [2] and in experiment [3] were 89% and 114%, respectively. The fluorescence slope in experiment [4] is -0.493 (inactive); in experiment [6] it was 0.0055 (inactive). For the same compound, the NADPH fluorescence slope in experiment [5] is -1.1e-05 (inactive).

For the compound `CCOC(=O)c1sc2nc3c(cc2c1N)COC(C)(C)C3`, the cell count in experiment [1] was 746. Further, the inhibition in experiment [1] is -5.9% (inactive); in experiment [3], 8.8% (inactive); in experiment [7], -38.4% (inactive); in experiment [8], -104% (inactive). Also, the inhibition of aggregation in experiment [2] was 0.2% (inactive). Further, the nuclei count in experiment [2] and in experiment [3] was 105% in each case. Further, the fluorescence slope in experiment [4] is -0.432 (inactive); in experiment [6], 0.0043 (inactive). Also, the NADPH fluorescence slope in experiment [5] was -5.4e-06 (inactive).

For the compound `CC(NC(=O)OCc1ccccc1)C(=O)N1CC(O)CC1C(=O)O` (centres undefined), the cell count in experiment [1] amounted to 280. For the same compound, the inhibition is 0.9% (inactive) in experiment [1], 26.8% (inactive) in experiment [3], 16.9% (inactive) in experiment [7] and 22.2% (inactive) in experiment [8]. For the same compound, the inhibition of aggregation in experiment [2] is 2.6% (inactive). Moreover, the values for the nuclei count in experiment [2] and in experiment [3] were 79.3% and 85.4%, respectively. Besides, the fluorescence slope was -0.562 (inactive) in experiment [4] and 0.00618 (inactive) in experiment [6]. Also, the NADPH fluorescence slope in experiment [5] was -1.6e-05 (inactive).

Turning to `CC(C)=CCSc1nnc(CCNC(=O)OC(C)(C)C)o1`, the cell count in experiment [1] amounted to 391. In addition, the inhibition in experiment [1] was 14.5% (inactive); in experiment [3], 22.3% (inactive); in experiment [7] it was 9.62% (inactive); in experiment [8] it was 12.6% (inactive). Also, the inhibition of aggregation in experiment [2] was 17.1% (inactive). The nuclei count in experiment [2] turned out to be 90%; in experiment [3], 95.7%. Further, the fluorescence slope in experiment [4] is -0.402 (inactive); in experiment [6] it was 0.00571 (inactive). In addition, in experiment [5], the NADPH fluorescence slope was 8.7e-05 (inactive).

As for `O=C(COc1ccccc1Cl)OCC(=O)N1CCN(S(=O)(=O)c2ccccc2)CC1`, the cell count in experiment [1] came out at 270. The inhibition is 2.6% (inactive) in experiment [1], -107% (inactive) in experiment [3], 16.4% (inactive) in experiment [7] and 21% (inactive) in experiment [8]. Besides, the inhibition of aggregation in experiment [2] was -0.5% (inactive). In addition, the nuclei count came out at 107% in experiment [2] and 119% in experiment [3]. In addition, the fluorescence slope in experiment [4] is -0.438 (inactive); in experiment [6] it was 0.00565 (inactive). For the same compound, in experiment [5], the NADPH fluorescence slope was 7.9e-05 (inactive).

In the case of `Cc1ccc(Cn2nnc3c(=O)[nH]c(C4CCN(C(=O)c5cccs5)CC4)nc32)cc1`, in experiment [1], the cell count came out at 430. Further, the inhibition in experiment [1] is 5.1% (inactive); in experiment [3] it was -71.2% (inactive); in experiment [7], 5.84% (inactive); in experiment [8] it was 10.8% (inactive). Besides, the inhibition of aggregation in experiment [2] is -16.4% (inactive). Moreover, the nuclei count in experiment [2] stood at 106%; in experiment [3], 109%. Moreover, the values for the fluorescence slope in experiment [4] and in experiment [6] were -0.546 (inactive) and 0.00572 (inactive), respectively. Also, in experiment [5], the NADPH fluorescence slope is 1.3e-05 (inactive).

In the case of `Nc1nc(-c2ccc(Cl)cc2)cc(C(F)(F)F)n1`, the cell count in experiment [1] was found to be 439. The inhibition in experiment [1] is 2.1% (inactive); in experiment [3], -16.4% (inactive); in experiment [7], 1.69% (inactive); in experiment [8], -12.7% (inactive). Besides, the inhibition of aggregation in experiment [2] is 4.9% (inactive). For the same compound, the nuclei count was 103% in experiment [2] and 109% in experiment [3]. Besides, the fluorescence slope in experiment [4] is -0.582 (inactive); in experiment [6], 0.00927 (inactive). Also, in experiment [5], the NADPH fluorescence slope is -1.9e-07 (inactive).

For the compound `CCCCN(CC)S(=O)(=O)N1CCC(C(=O)NCc2ccc(F)cc2)CC1`, the cell count in experiment [1] worked out at 705. The inhibition is -6.9% (inactive) in experiment [1], -8% (inactive) in experiment [3], 12.4% (inactive) in experiment [7] and 15.9% (inactive) in experiment [8]. In experiment [2], the inhibition of aggregation was -1.2% (inactive). For the same compound, the nuclei count was found to be 96.5% in experiment [2] and 113% in experiment [3]. The figures for the fluorescence slope in experiment [4] and in experiment [6] were -0.594 (inactive) and 0.00507 (inactive), respectively. For the same compound, in experiment [5], the NADPH fluorescence slope is -2.1e-05 (inactive).

As to `O=C(Nc1ccc2nn(-c3ccccc3)nc2c1)c1ccc(Br)o1`, the cell count in experiment [1] stood at 355. For the same compound, the inhibition in experiment [1] is -1.7% (inactive); in experiment [3] it was 6.4% (inactive); in experiment [7], -22.8% (inactive); in experiment [8] it was -70.4% (inactive). Further, the inhibition of aggregation in experiment [2] is 9.1% (inactive). The nuclei count in experiment [2] came to 106%; in experiment [3], 101%. In addition, the values for the fluorescence slope in experiment [4] and in experiment [6] were -0.213 (inactive) and 0.00781 (inactive), respectively. The NADPH fluorescence slope in experiment [5] was -2.9e-05 (inactive).

Turning to `COc1cc(C(=O)Nc2cc(Cl)ccc2C)c(-n2cnnn2)cc1OC`, the cell count in experiment [1] came out at 715. Moreover, the inhibition is 8.8% (inactive) in experiment [1], -62.1% (inactive) in experiment [3], 13.5% (inactive) in experiment [7] and 15.4% (inactive) in experiment [8]. The inhibition of aggregation in experiment [2] was 15.8% (inactive). The nuclei count stood at 83.5% in experiment [2] and 117% in experiment [3]. The fluorescence slope was -0.474 (inactive) in experiment [4] and 0.00699 (inactive) in experiment [6]. Besides, in experiment [5], the NADPH fluorescence slope was 0.00014 (inactive).

Consider `CC(=O)Nc1ccc(S(=O)(=O)n2cnc(C)c2)cc1`, for which the cell count in experiment [1] was determined as 697. For the same compound, the inhibition was -10.2% (inactive) in experiment [1], -26.8% (inactive) in experiment [3], -6.5% (inactive) in experiment [7] and -8.68% (inactive) in experiment [8]. In addition, in experiment [2], the inhibition of aggregation is -20.6% (inactive). In addition, the values for the nuclei count in experiment [2] and in experiment [3] were 99.8% and 118%, respectively. For the same compound, the figures for the fluorescence slope in experiment [4] and in experiment [6] were -0.584 (inactive) and 0.0072 (inactive), respectively. In experiment [5], the NADPH fluorescence slope was 4.1e-05 (inactive).

A word on the inhibition: it is the drop in the measured response relative to a control, in per cent.
